# Data: ChEMBL document CHEMBL1938374, “Synthesis and biological characterization of 3-substituted-1H-indoles as ligands of GluN2B-containing N-methyl-D-aspartate receptors” (J Med Chem, 2011)
# Calls of active or inactive are those of the source. The rule behind the calls is not given here.
# Experiments:
# [1] = molecular target: Glutamate receptor ionotropic, NMDA 2B (Rattus norvegicus) (UniProt Q00960); experiment: Displacement of [3H]ifenprodil from GluN2B/NMDA in Wistar rat cerebral cortex at 10 uM after 120 mins by scintillation counting; format: tissue-based
# [2] = Displacement of [3H]DTG from sigma 2 receptor after 120 mins by liquid scintillation counting in presence of (+)-SKF10,047
# [3] = molecular target: Sigma non-opioid intracellular receptor 1 (Cavia porcellus, UniProt Q60492); experiment: Displacement of [3H](+)pentazocine from sigma 1 receptor in guinea pig brain membrane after 150 mins by liquid scintillation counting; format: cell membranes
# [4] = molecular target: Glutamate receptor ionotropic, NMDA 2B (Mus musculus) (UniProt Q01097); experiment: Antagonist activity at GluN2B/NMDA in FVB mouse CA1 pyramidal neurons assessed as reduction in NMDA-mediated inward current at 10 uM measured for 5 mins by whole-cell patch clamp assay in presence of glycine and tetrodotoxin; format: functional, cell-based; conditions: Pyramidal neuron
# Mus musculus [5] = experiment: Anticonvulsant activity in DBA/2 mouse assessed as inhibition of audiogenic clonic seizures administered as ip, 30 mins prior to auditory stimulation measured for 60 secs; format: functional; conditions: DBA/2, ip
# How it was run: (§1)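 Seizure ED50 values, in μmol/kg, were computed by the Litchfield and Wilcoxon method. At least 32 animals went into each ED50, and 95% confidence limits are reported.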
# Mus musculus [6] = experiment: Anticonvulsant activity in DBA/2 mouse assessed as inhibition of audiogenic tonic seizures administered as ip, 30 mins prior to auditory stimulation measured for 60 secs; format: functional; conditions: DBA/2, ip; how it was run: as §1
# [7] = molecular target: Glutamate receptor ionotropic, NMDA 2B (Rattus norvegicus, UniProt Q00960); experiment: Displacement of [3H]ifenprodil from GluN2B/NMDA in Wistar rat cerebral cortex after 120 mins by scintillation counting; format: tissue-based
# Sequence of Glutamate receptor ionotropic, NMDA 2B (Q00960 whole entry): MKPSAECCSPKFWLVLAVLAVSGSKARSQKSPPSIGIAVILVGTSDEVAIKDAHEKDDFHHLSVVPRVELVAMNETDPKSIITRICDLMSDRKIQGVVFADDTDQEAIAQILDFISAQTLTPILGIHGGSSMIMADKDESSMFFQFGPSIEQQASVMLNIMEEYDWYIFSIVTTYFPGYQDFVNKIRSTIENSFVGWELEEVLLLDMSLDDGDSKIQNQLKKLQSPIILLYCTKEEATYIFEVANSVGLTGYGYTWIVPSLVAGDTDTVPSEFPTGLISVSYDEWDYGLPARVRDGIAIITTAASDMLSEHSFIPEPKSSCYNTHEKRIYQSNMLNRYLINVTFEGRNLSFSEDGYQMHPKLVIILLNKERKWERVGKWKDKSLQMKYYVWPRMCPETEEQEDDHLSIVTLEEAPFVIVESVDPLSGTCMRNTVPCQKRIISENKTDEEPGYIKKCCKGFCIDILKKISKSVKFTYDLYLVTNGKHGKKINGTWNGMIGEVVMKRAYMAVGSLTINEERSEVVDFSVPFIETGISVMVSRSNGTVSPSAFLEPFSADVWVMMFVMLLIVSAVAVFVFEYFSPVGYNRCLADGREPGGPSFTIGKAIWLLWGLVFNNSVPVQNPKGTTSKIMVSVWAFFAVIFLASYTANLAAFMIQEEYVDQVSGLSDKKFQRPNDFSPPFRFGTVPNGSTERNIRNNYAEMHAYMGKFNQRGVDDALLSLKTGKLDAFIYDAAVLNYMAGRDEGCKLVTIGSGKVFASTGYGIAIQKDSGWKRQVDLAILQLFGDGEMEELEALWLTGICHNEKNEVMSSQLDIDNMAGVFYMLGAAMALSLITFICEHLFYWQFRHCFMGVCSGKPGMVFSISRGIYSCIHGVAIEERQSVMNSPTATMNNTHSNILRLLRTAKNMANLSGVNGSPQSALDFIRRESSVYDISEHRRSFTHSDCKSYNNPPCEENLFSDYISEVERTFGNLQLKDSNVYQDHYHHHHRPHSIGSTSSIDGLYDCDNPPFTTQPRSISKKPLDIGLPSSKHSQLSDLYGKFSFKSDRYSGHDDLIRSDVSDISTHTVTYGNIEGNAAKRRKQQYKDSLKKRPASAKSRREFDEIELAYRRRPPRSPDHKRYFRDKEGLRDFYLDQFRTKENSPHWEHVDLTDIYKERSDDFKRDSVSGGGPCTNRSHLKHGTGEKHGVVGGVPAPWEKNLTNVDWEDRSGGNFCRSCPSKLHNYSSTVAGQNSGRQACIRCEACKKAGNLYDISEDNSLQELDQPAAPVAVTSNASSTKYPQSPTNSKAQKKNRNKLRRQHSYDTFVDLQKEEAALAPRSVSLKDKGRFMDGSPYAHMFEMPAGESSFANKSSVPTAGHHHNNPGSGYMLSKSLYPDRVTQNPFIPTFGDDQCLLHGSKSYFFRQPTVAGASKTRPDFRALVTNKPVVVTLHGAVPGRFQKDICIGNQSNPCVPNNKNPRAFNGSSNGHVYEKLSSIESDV
# Sequence of Glutamate receptor ionotropic, NMDA 2B (Rattus norvegicus) (Q00960 27-1482 limits assumed): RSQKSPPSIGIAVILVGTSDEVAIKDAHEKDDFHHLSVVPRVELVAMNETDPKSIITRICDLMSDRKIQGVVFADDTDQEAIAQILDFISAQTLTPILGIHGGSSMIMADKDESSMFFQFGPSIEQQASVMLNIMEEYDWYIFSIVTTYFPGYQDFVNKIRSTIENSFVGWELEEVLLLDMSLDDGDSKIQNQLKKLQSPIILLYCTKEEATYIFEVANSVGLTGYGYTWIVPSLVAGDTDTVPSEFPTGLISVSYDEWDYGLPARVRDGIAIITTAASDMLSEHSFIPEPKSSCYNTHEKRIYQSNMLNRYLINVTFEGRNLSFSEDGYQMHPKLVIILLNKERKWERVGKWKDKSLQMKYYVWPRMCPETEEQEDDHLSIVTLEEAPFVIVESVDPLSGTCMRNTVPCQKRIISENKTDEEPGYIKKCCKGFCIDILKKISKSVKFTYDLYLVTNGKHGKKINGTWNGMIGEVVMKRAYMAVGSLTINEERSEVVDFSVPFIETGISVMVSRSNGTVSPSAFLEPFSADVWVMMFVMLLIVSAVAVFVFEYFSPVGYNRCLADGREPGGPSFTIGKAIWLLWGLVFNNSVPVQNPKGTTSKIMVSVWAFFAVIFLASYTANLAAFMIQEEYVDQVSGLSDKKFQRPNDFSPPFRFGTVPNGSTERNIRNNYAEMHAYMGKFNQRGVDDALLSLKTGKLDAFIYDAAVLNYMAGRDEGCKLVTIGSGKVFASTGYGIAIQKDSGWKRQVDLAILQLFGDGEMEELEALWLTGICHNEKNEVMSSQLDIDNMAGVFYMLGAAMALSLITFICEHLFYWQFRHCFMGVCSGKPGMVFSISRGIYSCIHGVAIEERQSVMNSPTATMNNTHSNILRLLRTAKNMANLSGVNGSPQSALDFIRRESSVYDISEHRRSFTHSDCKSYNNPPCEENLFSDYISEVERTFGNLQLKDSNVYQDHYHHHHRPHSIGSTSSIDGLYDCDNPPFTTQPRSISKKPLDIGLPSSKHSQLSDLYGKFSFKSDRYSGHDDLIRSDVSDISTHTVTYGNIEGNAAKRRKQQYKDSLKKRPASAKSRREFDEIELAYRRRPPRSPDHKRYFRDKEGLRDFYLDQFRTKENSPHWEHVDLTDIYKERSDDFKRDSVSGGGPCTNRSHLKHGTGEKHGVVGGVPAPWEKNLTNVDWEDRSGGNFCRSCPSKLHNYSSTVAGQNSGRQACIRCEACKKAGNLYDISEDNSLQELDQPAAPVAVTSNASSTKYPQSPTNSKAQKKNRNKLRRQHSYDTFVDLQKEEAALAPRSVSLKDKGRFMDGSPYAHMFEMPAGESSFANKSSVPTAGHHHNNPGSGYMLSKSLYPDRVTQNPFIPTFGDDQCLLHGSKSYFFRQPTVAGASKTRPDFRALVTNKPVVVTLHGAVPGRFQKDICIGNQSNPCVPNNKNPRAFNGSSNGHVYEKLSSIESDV
# Sequence of Sigma non-opioid intracellular receptor 1 (Q60492 whole entry): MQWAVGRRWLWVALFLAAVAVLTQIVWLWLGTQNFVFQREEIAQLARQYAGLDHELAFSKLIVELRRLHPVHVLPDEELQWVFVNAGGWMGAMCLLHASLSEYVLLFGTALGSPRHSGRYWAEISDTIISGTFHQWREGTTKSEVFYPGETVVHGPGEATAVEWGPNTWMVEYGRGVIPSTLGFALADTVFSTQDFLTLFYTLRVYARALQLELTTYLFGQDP
# Sequence of Glutamate receptor ionotropic, NMDA 2B (Mus musculus) (Q01097 whole entry): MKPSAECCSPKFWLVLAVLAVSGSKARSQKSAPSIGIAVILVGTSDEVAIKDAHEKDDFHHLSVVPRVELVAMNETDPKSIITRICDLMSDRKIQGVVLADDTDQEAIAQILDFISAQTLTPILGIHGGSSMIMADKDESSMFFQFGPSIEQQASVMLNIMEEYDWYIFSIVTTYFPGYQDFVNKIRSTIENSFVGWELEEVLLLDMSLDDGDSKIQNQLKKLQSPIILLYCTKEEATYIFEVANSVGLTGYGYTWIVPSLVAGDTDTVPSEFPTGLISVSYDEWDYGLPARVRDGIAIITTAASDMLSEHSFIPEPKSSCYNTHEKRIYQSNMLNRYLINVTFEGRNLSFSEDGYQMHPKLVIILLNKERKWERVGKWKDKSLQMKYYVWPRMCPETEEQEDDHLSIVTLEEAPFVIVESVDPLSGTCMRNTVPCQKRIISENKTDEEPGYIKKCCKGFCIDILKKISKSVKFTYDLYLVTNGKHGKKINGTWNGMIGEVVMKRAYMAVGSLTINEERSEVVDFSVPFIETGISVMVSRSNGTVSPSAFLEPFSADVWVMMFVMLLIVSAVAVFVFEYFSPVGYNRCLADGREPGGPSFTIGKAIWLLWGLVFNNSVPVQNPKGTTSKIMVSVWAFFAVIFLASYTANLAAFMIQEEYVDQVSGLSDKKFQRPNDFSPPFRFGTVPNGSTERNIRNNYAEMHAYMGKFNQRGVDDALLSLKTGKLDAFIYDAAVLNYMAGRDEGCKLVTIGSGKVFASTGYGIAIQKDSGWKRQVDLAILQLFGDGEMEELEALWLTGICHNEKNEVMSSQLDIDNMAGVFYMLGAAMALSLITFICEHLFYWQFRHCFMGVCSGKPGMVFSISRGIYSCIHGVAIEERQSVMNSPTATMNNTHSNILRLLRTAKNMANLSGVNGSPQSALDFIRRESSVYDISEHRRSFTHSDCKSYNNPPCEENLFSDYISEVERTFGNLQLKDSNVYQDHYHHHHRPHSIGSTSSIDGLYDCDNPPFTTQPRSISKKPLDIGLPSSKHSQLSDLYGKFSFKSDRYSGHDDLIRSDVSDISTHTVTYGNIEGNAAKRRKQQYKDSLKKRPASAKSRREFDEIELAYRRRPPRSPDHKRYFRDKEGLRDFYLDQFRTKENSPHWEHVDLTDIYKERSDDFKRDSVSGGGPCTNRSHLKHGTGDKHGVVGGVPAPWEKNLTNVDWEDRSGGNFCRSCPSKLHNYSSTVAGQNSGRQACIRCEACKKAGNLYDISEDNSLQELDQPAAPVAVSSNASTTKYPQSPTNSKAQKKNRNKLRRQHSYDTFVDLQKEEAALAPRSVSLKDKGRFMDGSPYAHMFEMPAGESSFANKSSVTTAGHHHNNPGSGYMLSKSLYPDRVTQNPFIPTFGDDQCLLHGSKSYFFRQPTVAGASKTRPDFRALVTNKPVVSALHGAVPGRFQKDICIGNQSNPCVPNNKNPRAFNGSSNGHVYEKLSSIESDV
compound,measurement,setting,value
COc1ccc2[nH]cc(C(=O)CN3CCC(Cc4ccccc4)CC3)c2c1,Activity,[1],86%
O=C(CN1CCC(Cc2ccccc2)CC1)c1c[nH]c2ccc(O)cc12,Ki,[2],0.0765 µM
same,Ki,[3],> 1 µM
same,Activity,[4],Active
COc1ccc2[nH]cc(C(=O)CN3CCN(Cc4ccccc4)CC3)c2c1,ED50,Mus musculus [5],98.7 µmol/kg
same,ED50,Mus musculus [6],63.8 µmol/kg
COc1cccc2c(C(=O)CN3CCC(Cc4ccccc4)CC3)c[nH]c12,Activity,[1],62%
same,ED50,Mus musculus [5],80.3 µmol/kg
same,ED50,Mus musculus [6],35.8 µmol/kg
same,IC50,[7],2.91 µM
COc1cccc2[nH]cc(C(=O)C(=O)N3CCC(Cc4ccccc4)CC3)c12,Activity,[1],14%
same,ED50,Mus musculus [5],> 100 µmol/kg
same,ED50,Mus musculus [6],76.7 µmol/kg
O=C(CN1CCN(Cc2ccccc2)CC1)c1c[nH]c2ccccc12,Activity,[1],14%
COc1cccc2c(C(=O)C(=O)N3CCC(Cc4ccccc4)CC3)c[nH]c12,Activity,[1],33%
same,ED50,Mus musculus [5],51.4 µmol/kg
same,ED50,Mus musculus [6],27.4 µmol/kg
COc1cccc2[nH]cc(C(=O)CN3CCC(Cc4ccccc4)CC3)c12,Activity,[1],82%
same,ED50,Mus musculus [5],32.7 µmol/kg
same,ED50,Mus musculus [6],16.2 µmol/kg
same,IC50,[7],0.324 µM
COc1ccc2[nH]cc(C(=O)C(=O)N3CCC(Cc4ccccc4)CC3)c2c1,Activity,[1],9%
O=C(C(=O)N1CCC(Cc2ccccc2)CC1)c1c[nH]c2ccc(O)cc12,Ki,[3],> 1 µM
O=C(C(=O)N1CCC(Cc2ccccc2)CC1)c1c[nH]c2c(O)cccc12,Activity,[1],79%
same,ED50,Mus musculus [5],80.5 µmol/kg
same,ED50,Mus musculus [6],36.2 µmol/kg
same,IC50,[7],1.99 µM
COc1ccc2c(C(=O)C(=O)N3CCC(Cc4ccccc4)CC3)c[nH]c2c1,ED50,Mus musculus [5],11.9 µmol/kg
same,ED50,Mus musculus [6],4.68 µmol/kg
O=C(CN1CCC(Cc2ccccc2)CC1)c1c[nH]c2cccc(O)c12,Activity,[1],77%
same,ED50,Mus musculus [5],68.1 µmol/kg
same,ED50,Mus musculus [6],13.7 µmol/kg
same,IC50,[7],6.64 µM
COc1ccc2c(C(=O)CN3CCC(Cc4ccccc4)CC3)c[nH]c2c1,Activity,[1],4%
same,ED50,Mus musculus [5],67.8 µmol/kg
same,ED50,Mus musculus [6],30.1 µmol/kg
O=C(CN1CCC(Cc2ccccc2)CC1)c1c[nH]c2cc(O)ccc12,Activity,[1],92%
same,ED50,Mus musculus [5],95.4 µmol/kg
same,Ki,[2],0.043 µM
same,Ki,[3],> 1 µM
same,ED50,Mus musculus [6],53.7 µmol/kg
same,Activity,[4],inactive
same,IC50,[7],0.017 µM
O=C(C(=O)N1CCC(Cc2ccccc2)CC1)c1c[nH]c2cc(O)ccc12,Activity,[1],92%
same,ED50,Mus musculus [5],84.4 µmol/kg
same,Ki,[3],> 1 µM
same,ED50,Mus musculus [6],38.9 µmol/kg
same,IC50,[7],0.022 µM
O=C(CN1CCC(Cc2ccccc2)CC1)c1c[nH]c2c(O)cccc12,Activity,[1],72%
same,ED50,Mus musculus [5],> 100 µmol/kg
same,ED50,Mus musculus [6],53.8 µmol/kg
same,IC50,[7],7.14 µM
O=C(C(=O)N1CCC(Cc2ccccc2)CC1)c1c[nH]c2cccc(O)c12,Activity,[1],24%
same,ED50,Mus musculus [5],52.1 µmol/kg
same,ED50,Mus musculus [6],28.9 µmol/kg
O=C(CN1CCN(Cc2ccccc2)CC1)c1c[nH]c2ccc(O)cc12,Activity,[1],27%
same,ED50,Mus musculus [5],> 100 µmol/kg
same,Ki,[2],0.557 µM
same,Ki,[3],0.437 µM
same,ED50,Mus musculus [6],44.9 µmol/kg
